From PubChem
CSC inhib – cancer stem cell inhibition | cancer stem cell-like cells viability, luminescence | inhibition, % at 7.5 µM | actives 1.1% (n = 300,000); in the data active means inhibition above about 75%; tested in HMLE shEcad cells
T cruzi repl – T. cruzi replication inhibition | inhibition, % (no concentration beside the values) | T. cruzi beta-gal in NIH3T3, luminescence, 90 h | AID 1885 | actives 1.4% (n = 300,000);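 active means mean inhibition across valid replicates above about 55%, limit read from the data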;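 further: signal also drops with host cell toxicity which is not excluded here; 0% = plate median of DMSO wells and 100% = zero luminescence signal; higher percent means less beta-gal luminescence so fewer parasites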
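Material: NIH/3T3 host cells with β-galactosidase reporter T. cruzi; Input: 5,000 host fibroblasts per well; Medium: DMEM, 2% fetal bovine serum; Compound: 50 nL DMSO compound solution per well; Schedule: 3 h host attachment, then at least 90 h co-culture; Detection: luminescent β-galactosidase signal after 60 min lysis.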
WT yeast gro inh – growth inhibition of WT yeast, mitochondrial fusion screen; mitochondrial fusion phenotypic screen, WT strain; inhibition, % at 10 µM; actives 2.1% (n = 190,000); in the data active means inhibition above about 58%; tested in S. cerevisiae
Beta apoptosis – blocks beta cell apoptosis; INS-1E cytokine-induced death, ATP luminescence, 48 h; percent of positive-control rescue, neutral wells zero; protection from apoptosis, % (concentration not given with the values); actives 0.8% (n = 300,000); AID 435005;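 active means Every replicate reaches about 75%, or at least half do and their mean reaches it too, limit read from the data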;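 further: 0% = cytokine-treated negative control wells and 100% = positive control rescue; higher means more ATP so stronger rescue from cytokine killing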
Efflux pump mplx – blocks antifungal efflux pumps in multiplex yeast assay; S. cerevisiae Candida pump triplex, Nile Red efflux; inhibition, % at 10 µM; actives 0.44% (n = 330,000); AID 485275;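 active means plate passing quality check with inhibition over a set limit, or well fluorescence over plate mean plus 4 SD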;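 further: Nile Red retained in pooled yeast measured as flow cytometry median fluorescence; 0% = buffer negative control and 100% = Enniatin B positive control; higher means more Nile Red kept so more efflux inhibition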
SUMO Mot1 rescue – blocks SUMOylation pathway, rescuing yeast Mot1-301 growth. AID 2716. actives 1% (n = 320,000). S. cerevisiae Mot1-301 growth rescue, ATP luminescence, 38.5C; percent above DMSO median, 100 means doubled. growth rescue, % at 18.8 µM;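 active means every valid replicate shows activation above 250% relative to neutral control wells; inactive means the rest, any valid replicate at or below 250%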;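 further: OY570 slx delta 5 strain wells were the positive control but not used for scaling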
* hit, by the source's call; nt = no result shown. Shown are actives, neighbours in structure and some others; about 4.8% of the full set was active somewhere.

SMILES	CSC inhib	T cruzi repl	WT yeast gro inh	Beta apoptosis	Efflux pump mplx	SUMO Mot1 rescue
CCN(Cc1cc2cc(OC)ccc2[nH]c1=O)C(=O)Cc1ccc(OC)cc1	-20	16	11	nt	0	-1
Nc1nc(=S)c2[nH]cnc2[nH]1	91*	nt	nt	nt	0	-4
NC(=O)C1CCCN(C(=S)NCc2ccc3c(c2)OCO3)C1 (configuration not stated)	-1	-11	15	1	0	4
CCc1ccc(OCCCCN(C)Cc2ccccc2)cc1	nt	55*	nt	nt	0	60
Nc1nc2ccc(C(=O)Nc3ccccc3)cc2s1	-9	-19	-5	-7	0	282*
O=C(C1CCC(CNS(=O)(=O)c2cccs2)CC1)N1CCN(c2ccc(Cl)cc2)CC1 (configuration not stated)	-10	-1	nt	55	0	1
COc1ccc(/C=C2\C(=O)c3ccccc3OC2c2ccccc2)cc1 (configuration not stated)	82*	-9	nt	25	0	-4
Cc1ccc(S(=O)(=O)N2CCN(Cc3csc(C)n3)CC2)cc1	-2	-12	nt	5	0	-18
Cc1c(Cl)cccc1NC(=O)CSc1nccn1C	-4	-8	nt	-4	0	8
CCOc1ccc(NC(=O)c2ccncc2)cc1	4	-1	-3	nt	0	nt
O=C(c1ccc(COc2ccccc2Br)cc1)N1CCCCCC1	31	38	49	30	0	-6
Cc1ccccc1CN1CCN(CC2CC2)CC1CCO (configuration not stated)	4	-10	nt	nt	0	-5
COc1ccc(Cl)cc1C(Nc1cccnc1)c1ccc2cccnc2c1O (configuration not stated)	3	72*	7	nt	0	56
CC(C)(C)c1cc(/C=N/O)cc(C(C)(C)C)c1O	-9	-9	80*	-21	0	8
O=C(Nc1ccc(C(F)(F)F)cc1)c1cc(S(=O)(=O)NCC2COc3ccccc3O2)ccc1F (configuration not stated)	23	45	82*	14	0	1
COc1ccccc1-c1nnc(SCC(=O)Nc2c(Cl)cccc2Cl)o1	-9	-2	-1	5	0	8
CCOC(=O)C1=NN(c2ccccc2)C2=NC(C)=C(C(=O)OC)C(c3ccc(C)cc3)N12 (configuration not stated)	1	3	70*	-4	0	6
CCCCCC(=O)Nc1cc(S(=O)(=O)N2CCOCC2)ccc1N1CCN(C)CC1	2	64*	nt	0	1	-8
CCCN(CCC)c1nc2ccccc2nc1C(C#N)C(=O)OC(C)COC (configuration not stated)	11	8	68*	6	1	-1
CCCCN(C)C1CCN(C(=S)Nc2cccc(SC)c2)CC1	10	44	9	-9	0	5
CCOC(=O)c1sc(NC(=O)COC(=O)Cn2cnc3ccccc32)c(C(=O)OCC)c1C	18	-9	9	6	0	-16
CCc1ccc2oc(=O)cc(CN3CCN(Cc4ccccc4)CC3)c2c1	4	61*	nt	4	0	-4
O=C(COC(=O)c1ccc(Br)c(S(=O)(=O)N2CCOCC2)c1)NC1CC1	-10	nt	nt	-4	0	-1
C/C(=N\NC(=S)NC1CCCCC1)c1cccs1	-6	23	71*	22	0	10
CCOc1ccc(Nc2nc(Cc3nnc(SCC(=O)c4ccc(C)c(C)c4)o3)cs2)cc1	20	7	3	97*	0	-14
SMILES	CSC inhib	T cruzi repl	WT yeast gro inh	Beta apoptosis	Efflux pump mplx	SUMO Mot1 rescue
COc1cccc(/C=N/NC(=O)c2ccccc2N(Cc2ccccc2)S(=O)(=O)c2ccccc2)c1OC	-6	14	-5	13	0	60
COc1ccc(-c2nn(-c3ccccc3)cc2CO)cc1	-5	-1	-5	3	0	-19
CC1(C)CC(=O)C2=C(C1)NC(SCC(=O)Nc1ccccc1)=C(C#N)C2c1ccco1 (configuration not stated)	-11	8	-5	-14	0	19
CN(C(=O)c1cccc(NC(=O)Cc2cccc([N+](=O)[O-])c2)c1)C1CC1	-7	nt	nt	-5	-1	6
N#CC(C(=O)OC1CCCCC1)c1nc2ccccc2nc1N1CCCCC1 (configuration not stated)	nt	67*	17	nt	nt	nt
Cc1ccc2c(c1)S/C(=C/c1ccc[n+](CCO)c1)N2C	-21	61*	37	99*	0	135
N/C(=N/O)c1ccccc1N1CCC(Cc2ccccc2)CC1	19	39	70*	11	0	155
c1ccc2c(-c3ccc(OCCN4CCCCC4)cc3)c(-c3ccsc3)sc2c1	103*	nt	nt	7	0	256
COc1ccc2c(CC(=O)Nc3ccccc3OC)coc2c1	10	6	2	1	0	-1
Cc1nc(-c2ccccc2)sc1-c1nc(-c2ccncc2)ncc1S(=O)(=O)c1ccccc1	10	23	78*	0	0	13
CN(C)C(CNC(=O)c1c(F)cccc1Cl)c1ccco1 (configuration not stated)	-11	-6	nt	-1	0	-21
COC(=O)c1ccc2[nH]c3cccc(/C(=C/c4ccccc4)c4ccccc4)c3c2c1	129*	24	nt	109*	0	-3
O=C(N/N=C/c1cccc(O)c1)c1ccc(COc2cccc3cccnc23)cc1	-3	-16	-1	6	0	17
O=C1C=C(/C=C/C2C=CC=CC2)C[C@@H](c2ccc(Cl)cc2)C1 (some centres not stated)	44	nt	nt	-4	0	-11
COc1ccc(NC(=O)c2ccc(S(=O)(=O)N3CC(C)CC(C)C3)cc2)cc1S(N)(=O)=O (configuration not stated)	-11	nt	nt	-6	0	-4
Cc1ccc(C(=O)/C=C/c2ccc(F)cc2)o1	6	0	-2	nt	0	-3
CC(N)=Nc1ccc([N+](=O)[O-])cc1	-11	0	-11	-4	0	129
COc1ccc(C(=O)Nc2nc(-c3cccs3)cs2)cc1	13	23	54	-5	0	0
CC1CCN(C(=S)c2cn(Cc3ccccc3F)c3ccccc23)CC1	-5	25	74*	30	0	18
Nc1nc2ccc(S(=O)(=O)N3CCCCC3)cc2s1	-13	46	70*	-5	0	-15
CC(C)(C)n1nc(-c2ccc(F)cc2)c2c(N)ncnc21	6	57*	39	-29	0	-1
CCCCc1ccc(NC(=S)Nc2ccc(Cl)c(S(=O)(=O)N(C)C)c2)cc1	24	3	77*	0	1	-11
Cc1ccccc1Nc1nc(N)nc(-c2oc3ccccc3c2C)n1	19	56*	nt	-21	0	20
Cc1c(C(C)C)c(=O)n(-c2ccc(S(=O)(=O)NCc3ccccc3)cc2)n1C	0	-43	-11	105*	0	-6
